In brackets after ≈: the same amount, converted by molar mass.

The text below walks through data of ChEMBL document CHEMBL1153792, “Synthesis, characterization and evaluation of antibacterial activity of some thiazolo[3,2-b][1,2,4]triazole incorporating diphenylsulfone moieties” (2009).

What all share (format): functional
One test deals with Staphylococcus aureus. Put plainly: Antimicrobial activity against Staphylococcus aureus ATCC 12600 after 18 to 24 hrs by liquid broth method. Put shortly:
(§1)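 Serial twofold dilution in Mueller–Hinton broth in 96-well format. Compounds were dissolved in DMSO and tested at final levels of 1024, 512, 256, 128, 64, 32, 16, 8, 4 and 2. Inoculum was a 0.5 McFarland suspension. Plates were incubated at 37 °C for 18–24 h. MIC was read by eye as the lowest concentration clearly inhibiting growth.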

In a further test the test system is Bacillus cereus. Put plainly: Antimicrobial activity against Bacillus cereus ATCC 14579 after 18 to 24 hrs by liquid broth method. Summed up:
as §1

Test [1] relates to Staphylococcus epidermidis. Put plainly: Antimicrobial activity against Staphylococcus epidermidis ATCC 14990 after 18 to 24 hrs by liquid broth method. Summed up:
as §1

Another test has as its system Pseudomonas aeruginosa. Put plainly: Antimicrobial activity against Pseudomonas aeruginosa ATCC 9027 after 18 to 24 hrs by liquid broth method. Summed up:
as §1

In a further test the test system is Acinetobacter baumannii. Kind of test: Antimicrobial activity against Acinetobacter baumannii ATCC 19606 after 18 to 24 hrs by liquid broth method. Summed up:
as §1

The next test has as its system Citrobacter freundii. Kind of test: Antimicrobial activity against Citrobacter freundii ATCC 8090 after 18 to 24 hrs by liquid broth method. Summed up:
as §1

A further test deals with Escherichia coli. Kind of test: Antimicrobial activity against Escherichia coli ATCC 11775 after 18 to 24 hrs by liquid broth method. Put shortly: as §1
A further test concerns Enterococcus faecalis. Kind of test: Antimicrobial activity against Enterococcus faecalis ATCC 19433 after 18 to 24 hrs by liquid broth method. Summed up:
as §1

For `O=C(CSc1nnc(-c2ccc(S(=O)(=O)c3ccccc3)cc2)[nH]1)c1ccccc1`, the MIC against Staphylococcus aureus was determined as 64 µg/mL (≈ 147 µM); against Bacillus cereus it was 128 µg/mL (≈ 294 µM); in test [1] it was 64 µg/mL (≈ 147 µM); against Pseudomonas aeruginosa it was 128 µg/mL (≈ 294 µM); in the test with Acinetobacter baumannii it was 64 µg/mL (≈ 147 µM); with Citrobacter freundii, 128 µg/mL (≈ 294 µM). Further, the values for the minimum inhibitory concentration (MIC) against Escherichia coli and against Enterococcus faecalis were 64 µg/mL (≈ 147 µM) and 256 µg/mL (≈ 588 µM), respectively.

As for `O=S(=O)(c1ccc(Cl)cc1)c1ccc(-c2nc3scc(-c4ccc(Br)cc4)n3n2)cc1`, the MIC in the test on Staphylococcus aureus is 512 µg/mL (≈ 964 µM); with Bacillus cereus, above 1020 µg/mL; in test [1] it was above 1020 µg/mL; with Pseudomonas aeruginosa, above 1020 µg/mL; in the test with Acinetobacter baumannii, 128 µg/mL (≈ 241 µM); in the test on Citrobacter freundii, above 1020 µg/mL. Moreover, the MIC in the test on Escherichia coli and against Enterococcus faecalis was above 1020 µg/mL each time.

For the compound `O=C(CSc1nnc(-c2ccc(S(=O)(=O)c3ccc(Br)cc3)cc2)[nH]1)c1ccc(Br)cc1`, the MIC with Staphylococcus aureus amounted to 128 µg/mL (≈ 216 µM); with Bacillus cereus, 256 µg/mL (≈ 431 µM); in test [1], 64 µg/mL (≈ 108 µM); against Pseudomonas aeruginosa, 128 µg/mL (≈ 216 µM); against Acinetobacter baumannii, 64 µg/mL (≈ 108 µM); in the test with Citrobacter freundii, 128 µg/mL (≈ 216 µM). In addition, the MIC stood at 64 µg/mL (≈ 108 µM) against Escherichia coli and 128 µg/mL (≈ 216 µM) with Enterococcus faecalis.

`O=S(=O)(c1ccc(Br)cc1)c1ccc(-c2nc3scc(-c4ccccc4)n3n2)cc1`: the minimum inhibitory concentration (MIC) turned out to be 128 µg/mL (≈ 258 µM) against Staphylococcus aureus; 256 µg/mL (≈ 516 µM) with Bacillus cereus; 64 µg/mL (≈ 129 µM) in test [1]; 128 µg/mL (≈ 258 µM) with Pseudomonas aeruginosa; 64 µg/mL (≈ 129 µM) in the test on Acinetobacter baumannii; 128 µg/mL (≈ 258 µM) against Citrobacter freundii. In addition, the minimal inhibitory concentration (MIC) against Escherichia coli stood at 64 µg/mL (≈ 129 µM); against Enterococcus faecalis, 256 µg/mL (≈ 516 µM).

As to `O=C(CSc1nnc(-c2ccc(S(=O)(=O)c3ccccc3)cc2)[nH]1)c1ccc(Br)cc1`, the minimum inhibitory concentration (MIC) (against Staphylococcus aureus; with Bacillus cereus; in test [1]; against Pseudomonas aeruginosa; against Acinetobacter baumannii; in the test on Citrobacter freundii) was 512 µg/mL (≈ 995 µM) each time. The minimal inhibitory concentration (MIC) against Escherichia coli and with Enterococcus faecalis was 512 µg/mL (≈ 995 µM) each time.

For `O=S(=O)(c1ccc(Br)cc1)c1ccc(-c2nc3scc(-c4ccc(Br)cc4)n3n2)cc1`, the MIC stood at 128 µg/mL (≈ 222 µM) in the test with Staphylococcus aureus; 256 µg/mL (≈ 445 µM) against Bacillus cereus; 64 µg/mL (≈ 111 µM) in test [1]; 128 µg/mL (≈ 222 µM) against Pseudomonas aeruginosa; 64 µg/mL (≈ 111 µM) in the test on Acinetobacter baumannii; 128 µg/mL (≈ 222 µM) against Citrobacter freundii. The MIC against Escherichia coli worked out at 64 µg/mL (≈ 111 µM); against Enterococcus faecalis, 256 µg/mL (≈ 445 µM).

Take `O=S(=O)(c1ccccc1)c1ccc(-c2nc3scc(-c4ccccc4)n3n2)cc1`: the minimal inhibitory concentration (MIC) against Staphylococcus aureus worked out at 128 µg/mL (≈ 307 µM); with Bacillus cereus, 512 µg/mL (≈ 1230 µM); in test [1], 64 µg/mL (≈ 153 µM); in the test on Pseudomonas aeruginosa it was 128 µg/mL (≈ 307 µM); in the test on Acinetobacter baumannii, 64 µg/mL (≈ 153 µM); against Citrobacter freundii, 128 µg/mL (≈ 307 µM). Also, the minimal inhibitory concentration (MIC) against Escherichia coli is 64 µg/mL (≈ 153 µM); in the test on Enterococcus faecalis, 512 µg/mL (≈ 1230 µM).

For `O=S(=O)(c1ccc(Br)cc1)c1ccc(-c2nnc(S)[nH]2)cc1`, the MIC against Staphylococcus aureus worked out at 64 µg/mL (≈ 161 µM); in the test on Bacillus cereus, 64 µg/mL (≈ 161 µM); in test [1], 256 µg/mL (≈ 646 µM); in the test on Pseudomonas aeruginosa it was 128 µg/mL (≈ 323 µM); against Acinetobacter baumannii, 64 µg/mL (≈ 161 µM); in the test with Citrobacter freundii it was 128 µg/mL (≈ 323 µM). Also, the minimal inhibitory concentration (MIC) against Escherichia coli came to 64 µg/mL (≈ 161 µM); against Enterococcus faecalis, 256 µg/mL (≈ 646 µM).

For `O=C(CSc1nnc(-c2ccc(S(=O)(=O)c3ccc(Br)cc3)cc2)[nH]1)c1ccccc1`, the minimal inhibitory concentration (MIC) with Staphylococcus aureus is 128 µg/mL (≈ 249 µM); in the test with Bacillus cereus, 128 µg/mL (≈ 249 µM); in test [1], 64 µg/mL (≈ 124 µM); with Pseudomonas aeruginosa, 128 µg/mL (≈ 249 µM); in the test on Acinetobacter baumannii it was 64 µg/mL (≈ 124 µM); in the test with Citrobacter freundii it was 128 µg/mL (≈ 249 µM). Moreover, the minimal inhibitory concentration (MIC) in the test on Escherichia coli stood at 64 µg/mL (≈ 124 µM); in the test with Enterococcus faecalis, 256 µg/mL (≈ 498 µM).

As for `O=C(CSc1nnc(-c2ccc(S(=O)(=O)c3ccc(Cl)cc3)cc2)[nH]1)c1ccccc1`, the MIC turned out to be 64 µg/mL (≈ 136 µM) with Staphylococcus aureus; 64 µg/mL (≈ 136 µM) against Bacillus cereus; 64 µg/mL (≈ 136 µM) in test [1]; 64 µg/mL (≈ 136 µM) in the test on Pseudomonas aeruginosa; 64 µg/mL (≈ 136 µM) in the test with Acinetobacter baumannii; 128 µg/mL (≈ 272 µM) in the test on Citrobacter freundii. Also, the values for the MIC in the test with Escherichia coli and in the test on Enterococcus faecalis were 64 µg/mL (≈ 136 µM) and 256 µg/mL (≈ 545 µM), respectively.

For the compound `O=C(CSc1nnc(-c2ccc(S(=O)(=O)c3ccc(Cl)cc3)cc2)[nH]1)c1ccc(Br)cc1`, the MIC with Staphylococcus aureus stood at 64 µg/mL (≈ 117 µM); in the test on Bacillus cereus, 64 µg/mL (≈ 117 µM); in test [1], 64 µg/mL (≈ 117 µM); in the test on Pseudomonas aeruginosa, 64 µg/mL (≈ 117 µM); against Acinetobacter baumannii, 64 µg/mL (≈ 117 µM); against Citrobacter freundii, 128 µg/mL (≈ 233 µM). Further, the MIC with Escherichia coli came out at 64 µg/mL (≈ 117 µM); against Enterococcus faecalis, 256 µg/mL (≈ 466 µM).

Turning to `O=S(=O)(c1ccc(Cl)cc1)c1ccc(-c2nc3scc(-c4ccccc4)n3n2)cc1`, the minimum inhibitory concentration (MIC) against Staphylococcus aureus was above 1020 µg/mL; against Bacillus cereus, above 1020 µg/mL; in test [1] it was above 1020 µg/mL; in the test on Pseudomonas aeruginosa, above 1020 µg/mL; in the test with Acinetobacter baumannii it was 512 µg/mL (≈ 1130 µM); against Citrobacter freundii it was above 1020 µg/mL. The minimum inhibitory concentration (MIC) against Escherichia coli was 1020 µg/mL (≈ 2270 µM); in the test on Enterococcus faecalis it was above 1020 µg/mL.

For the compound `O=S(=O)(c1ccccc1)c1ccc(-c2nc3scc(-c4ccc(Br)cc4)n3n2)cc1`, the minimum inhibitory concentration (MIC) came to 128 µg/mL (≈ 258 µM) with Staphylococcus aureus; 128 µg/mL (≈ 258 µM) in the test on Bacillus cereus; 64 µg/mL (≈ 129 µM) in test [1]; 128 µg/mL (≈ 258 µM) with Pseudomonas aeruginosa; 64 µg/mL (≈ 129 µM) against Acinetobacter baumannii; 128 µg/mL (≈ 258 µM) in the test on Citrobacter freundii. Besides, the minimal inhibitory concentration (MIC) amounted to 64 µg/mL (≈ 129 µM) in the test on Escherichia coli and 256 µg/mL (≈ 516 µM) with Enterococcus faecalis.

On to `O=S(=O)(c1ccc(Cl)cc1)c1ccc(-c2nnc(S)[nH]2)cc1`, for which the MIC with Staphylococcus aureus is 1020 µg/mL (≈ 2910 µM); against Bacillus cereus it was 1020 µg/mL (≈ 2910 µM); in test [1] it was 1020 µg/mL (≈ 2910 µM); in the test on Pseudomonas aeruginosa, 1020 µg/mL (≈ 2910 µM); with Acinetobacter baumannii it was 256 µg/mL (≈ 728 µM); in the test with Citrobacter freundii, above 1020 µg/mL. The results for the minimum inhibitory concentration (MIC) against Escherichia coli and against Enterococcus faecalis were 1020 µg/mL (≈ 2910 µM) and above 1020 µg/mL, respectively.

As for `O=S(=O)(c1ccccc1)c1ccc(-c2nnc(S)[nH]2)cc1`, the MIC against Staphylococcus aureus is 512 µg/mL (≈ 1610 µM); against Bacillus cereus, 1020 µg/mL (≈ 3230 µM); in test [1], above 1020 µg/mL; in the test with Pseudomonas aeruginosa it was above 1020 µg/mL; against Acinetobacter baumannii, 256 µg/mL (≈ 807 µM); against Citrobacter freundii, above 1020 µg/mL. The MIC with Escherichia coli is 512 µg/mL (≈ 1610 µM); in the test with Enterococcus faecalis, above 1020 µg/mL.

As to `CC1(C)S[C@@H]2[C@H](NC(=O)[C@H](N)c3ccccc3)C(=O)N2[C@H]1C(=O)O` [AMPICILLIN], the MIC in the test with Staphylococcus aureus is 0.5 µg/mL (≈ 1.43 µM); in test [1], 0.064 µg/mL (≈ 0.183 µM); with Citrobacter freundii, 2 µg/mL (≈ 5.72 µM); with Enterococcus faecalis, 0.5 µg/mL (≈ 1.43 µM).

In the case of `CN(C)[C@@H]1C(O)=C(C(N)=O)C(=O)[C@@]2(O)C(O)=C3C(=O)c4c(O)cccc4[C@@](C)(O)[C@H]3C[C@@H]12` [TETRACYCLINE], the MIC against Staphylococcus aureus is 0.19 µg/mL (≈ 0.428 µM); in the test on Bacillus cereus, 0.094 µg/mL (≈ 0.212 µM); in test [1], 24 µg/mL (≈ 54 µM); against Pseudomonas aeruginosa, 12 µg/mL (≈ 27 µM); against Acinetobacter baumannii, 1.5 µg/mL (≈ 3.38 µM); against Citrobacter freundii, 1 µg/mL (≈ 2.25 µM). Moreover, the minimum inhibitory concentration (MIC) with Escherichia coli was 1.5 µg/mL (≈ 3.38 µM); in the test on Enterococcus faecalis it was 32 µg/mL (≈ 72 µM).

The term MIC denotes the lowest concentration that inhibits growth of the organism. A high value points to a need for much substance.
